# ChEMBL document CHEMBL4414651, “Discovery and Optimization of Salicylic Acid-Derived Sulfonamide Inhibitors of the WD Repeat-Containing Protein 5-MYC Protein-Protein Interaction” (J Med Chem, 2019)
# The source made the active and inactive calls. The rule behind the calls is not given here.
# Legend:
# [1] = biological target: T1, WD repeat-containing protein 5 (Homo sapiens, UniProt P61964)
# [2] = biological target: T1, WD repeat-containing protein 5; assay: Binding affinity to N-terminal FLAG-tagged human full-length WDR5 expressed in HEK293T cells harboring human C-terminal HA-tagged c-MYC assessed as disruption of WDR5-c-MYC protein-protein interaction at 50 uM by SDS-PAGE based immunoblot assay; assay type: cell-based
# [3] = biological target: T1, WD repeat-containing protein 5; assay: Binding affinity to N-terminal FLAG-tagged human full-length WDR5 expressed in HEK293T cells harboring human C-terminal HA-tagged c-MYC assessed as disruption of WDR5-RBBP5 protein-protein interaction at 50 uM by SDS-PAGE based immunoblot assay; assay type: cell-based
# Method in brief: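 HEK293 cells expressing FLAG-WDR5 and c-MYC-HA were kept in DMEM with 10% FBS, hygromycin B 50 μg/mL and puromycin 100 ng/mL. Lysates in Tris pH 8.0/NaCl/EDTA/1% Triton buffer were treated with compound at 50 μM or 6.25–50 μM. α-FLAG magnetic M2 beads, 2 h at 4 °C, then SDS-PAGE and α-RBBP5 immunoblot. Quantified against vehicle; at least two independent repeats.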
# [4] = Solubility of the compound; assay type: physicochemical
# Method in brief: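 Kinetic solubility, measured by an outside contract lab using a standard commercial assay format.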
# [5] = Apparent permeability from apical to basolateral side in MDCK cells; assay type: ADME, cell-based, Canis lupus familiaris; conditions: dog
# [6] = Protein binding in plasma (unknown origin) assessed as unbound fraction; assay type: ADME, cell-free
# Homo sapiens = species: Homo sapiens; assay: Inhibition of human MLL1/WDR5/RBBP5/ASH2L/DPY30 complex assessed as reduction in histone methyl-transferase activity using H3-peptide as substrate
# [7] = biological target: T1, WD repeat-containing protein 5; assay: Binding affinity to N-terminal FLAG-tagged human full-length WDR5 […] assessed as change in melting temperature at 10 uM by differential scanning fluorimetry
# Method in brief: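 Thermal shift (differential scanning fluorimetry) on WDR5, with compounds at 10 μM. Samples were run in triplicate, and ΔTm is the average melting-temperature shift read by fluorescence.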
Structure (SMILES),Kd [1],other results
CS(=O)(=O)c1cc(C2(C#N)CCC2)cc(NS(=O)(=O)c2cc(Br)cc3cccnc23)c1O,272 nM,
CNC(=O)c1cc(C2(C#N)CCCCC2)cc(NS(=O)(=O)c2cc(Br)cc(Cl)c2O)c1O,362 nM,Activity [2]: Active; Activity [3]: Active
CS(=O)(=O)c1cc(Cl)cc(NS(=O)(=O)c2cc(Br)cc3cccnc23)c1O,385 nM,Activity [2]: Active
CNC(=O)c1cc(C2(C#N)CCC2)cc(NS(=O)(=O)c2cc(Br)ccc2OC)c1O,906 nM,Activity [2]: Active
O=C(O)c1c(O)c(NS(=O)(=O)c2cc(Br)ccc2O)cc(C2CC2)c1F,122 nM,solubility [4]: > 100 µM; Papp [5]: 0.61 ×10⁻⁶ cm/s; Fu [6]: < 0.0008%; inhibition (Homo sapiens): Active
CNC(=O)c1cc(NS(=O)(=O)c2cc(Br)ccc2O)cc(C2(C#N)CCC2)c1,1080 nM,
COc1ccc(Br)cc1S(=O)(=O)Nc1ccccc1O,> 40000 nM,
CCOc1cc(S(=O)(=O)Nc2ccccc2C(=O)O)ccc1F,71000 nM,
COc1ccc(Br)cc1S(=O)(=O)Nc1cc(Cl)cc(S(C)(=O)=O)c1O,304 nM,Activity [2]: Active
COc1ccc(Br)cc1S(=O)(=O)Nc1cc(Cl)cc(C(=O)O)c1O,431 nM,
O=C(O)c1c(O)c(NS(=O)(=O)c2cc(Br)cc(Cl)c2O)cc(C2CC2)c1F,50 nM,Activity [2]: Active; Activity [3]: Active; inhibition (Homo sapiens): Active
CNC(=O)c1cc(Cl)cc(NS(=O)(=O)c2cc(Br)cc(Cl)c2O)c1O,298 nM,
COc1ccc(Br)cc1S(=O)(=O)Nc1cc(-c2ccccc2)ccc1O,37000 nM,
CNC(=O)c1cc(S(F)(F)(F)(F)F)cc(NS(=O)(=O)c2cc(Br)cc(Cl)c2O)c1O,190 nM,Activity [2]: Active
CS(=O)(=O)c1cc(S(F)(F)(F)(F)F)cc(NS(=O)(=O)c2cc(Br)ccc2O)c1O,167 nM,
O=C(O)c1cc(NS(=O)(=O)c2cc(Br)ccc2O)cc(OC(F)(F)F)c1,194 nM,
CS(=O)(=O)c1cc(NS(=O)(=O)c2cc(Br)cc(Cl)c2O)cc(C2(C#N)CCC2)c1,215 nM,
CS(=O)(=O)c1cc(S(F)(F)(F)(F)F)cc(NS(=O)(=O)c2cc(Br)cc(Cl)c2O)c1O,45 nM,solubility [4]: > 100 µM; Papp [5]: 18.6 ×10⁻⁶ cm/s; Fu [6]: < 0.0003%
N#CC1(c2ccc(O)c(NS(=O)(=O)c3cc(Br)ccc3O)c2)CCC1,289 nM,solubility [4]: > 100 µM; Papp [5]: 27.8 ×10⁻⁶ cm/s; Fu [6]: < 0.0005%; ΔTm [7]: 2.63 °C; inhibition (Homo sapiens): Active
N#CC1(c2cc(NS(=O)(=O)c3ccc(Br)cc3O)c(O)c(C(=O)O)c2)CCC1,,ΔTm [7]: 0.42 °C

Structure (SMILES),Kd [1],other results
CNC(=O)c1c(O)c(NS(=O)(=O)c2cc(Br)cc(Cl)c2O)cc(C2CC2)c1F,238 nM,Activity [2]: Active; Activity [3]: Active; inhibition (Homo sapiens): Active
CNC(=O)c1cc(S(F)(F)(F)(F)F)cc(NS(=O)(=O)c2cc(Br)cc3cccnc23)c1O,122 nM,
O=C(O)c1cc(S(F)(F)(F)(F)F)cc(NS(=O)(=O)c2cc(Br)cc3cccnc23)c1O,47 nM,
CS(=O)(=O)c1cc(Cl)cc(NS(=O)(=O)c2cc(Br)ccc2O)c1,1880 nM,solubility [4]: > 100 µM; Papp [5]: 4.79 ×10⁻⁶ cm/s; Fu [6]: 0.004%
N#CC1(c2ccc(O)c(NS(=O)(=O)c3cc(Br)ccc3O)c2)CCCC1,614 nM,
O=S(=O)(Nc1cc(Cl)ccc1O)c1cc(Br)ccc1O,1250 nM,solubility [4]: > 100 µM; Papp [5]: 36.4 ×10⁻⁶ cm/s; Fu [6]: < 0.0026%
COc1ccc(Br)cc1S(=O)(=O)Nc1ccc(Cl)cc1O,27700 nM,
O=S(=O)(Nc1cc(OC(F)(F)F)ccc1O)c1cc(Br)ccc1O,549 nM,
O=C(O)c1cc(C2CC2)cc(NS(=O)(=O)c2cc(Br)cc(Cl)c2O)c1O,207 nM,
CCOc1ccc(S(=O)(=O)Nc2ccccc2C(=O)O)c(C)c1C,> 125000 nM,
CNC(=O)c1cc(S(F)(F)(F)(F)F)cc(NS(=O)(=O)c2cc(Br)ccc2O)c1O,204 nM,
O=C(O)c1cc(S(F)(F)(F)(F)F)cc(NS(=O)(=O)c2cc(Br)cc(Cl)c2O)c1O,31 nM,ΔTm [7]: 8.42 °C
O=C(O)c1cc(Cl)cc(NS(=O)(=O)c2cc(Br)ccc2O)c1O,223 nM,ΔTm [7]: 4.05 °C
CS(=O)(=O)c1cc(NS(=O)(=O)c2cc(Br)ccc2O)cc(S(F)(F)(F)(F)F)c1,511 nM,solubility [4]: > 100 µM; Papp [5]: 16.1 ×10⁻⁶ cm/s; Fu [6]: 0.002%
CNC(=O)c1cc(C2(C#N)CCC2)cc(NS(=O)(=O)c2cc(Br)cc3cccnc23)c1O,825 nM,Activity [2]: Active
CS(=O)(=O)c1cc(Cl)cc(NS(=O)(=O)c2cc(Br)cc(Cl)c2O)c1,220 nM,solubility [4]: > 100 µM; Papp [5]: 3.89 ×10⁻⁶ cm/s; Fu [6]: 0.0007%
O=S(=O)(Nc1cc(C2(C(F)(F)F)CC2)ccc1O)c1cc(Br)ccc1O,547 nM,
O=C(O)c1cc(Cl)cc(NS(=O)(=O)c2cc(Br)cc(Cl)c2O)c1O,163 nM,ΔTm [7]: 4.05 °C
COc1ccc(I)cc1S(=O)(=O)Nc1cc(Cl)ccc1O,8390 nM,
N#CC1(c2cc(NS(=O)(=O)c3cc(Br)cc4cccnc34)c(O)c(C(=O)O)c2)CCC1,104 nM,

Structure (SMILES),Kd [1],other results
CS(=O)(=O)c1cc(NS(=O)(=O)c2cc(Br)cc(Cl)c2O)cc(S(F)(F)(F)(F)F)c1,93 nM,Activity [2]: Active
O=C(O)c1cc(Cl)cc(NS(=O)(=O)c2cc(Br)ccc2O)c1,2880 nM,
CNC(=O)c1cc(NS(=O)(=O)c2cc(Br)ccc2O)cc(S(F)(F)(F)(F)F)c1,848 nM,
CS(=O)(=O)c1cc(Cl)cc(NS(=O)(=O)c2cc(Br)cc(Cl)c2O)c1O,123 nM,Activity [2]: Active; inhibition (Homo sapiens): Active
CS(=O)(=O)c1cc(C2(C#N)CCC2)cc(NS(=O)(=O)c2cc(Br)cc(Cl)c2O)c1O,110 nM,
CNC(=O)c1cc(NS(=O)(=O)c2cc(Br)cc(Cl)c2O)cc(C2(C#N)CCC2)c1,128 nM,
COc1ccc(Cl)cc1S(=O)(=O)Nc1cc(Cl)ccc1O,8410 nM,
O=S(=O)(Nc1cc(S(F)(F)(F)(F)F)ccc1O)c1cc(Br)ccc1O,110 nM,solubility [4]: > 100 µM; Papp [5]: 14.7 ×10⁻⁶ cm/s; inhibition (Homo sapiens): Active
N#CC1(c2ccc(O)c(NS(=O)(=O)c3cc(Br)ccc3O)c2)CCCCC1,229 nM,
CNC(=O)c1cc(C2(C#N)CCC2)cc(NS(=O)(=O)c2cc(Br)ccc2O)c1O,566 nM,Activity [2]: Active; solubility [4]: > 100 µM; Papp [5]: 45.2 ×10⁻⁶ cm/s; Fu [6]: < 0.0006%; Activity [3]: Active; inhibition (Homo sapiens): Active
N#CC1(c2cc(NS(=O)(=O)c3cc(Br)ccc3O)c(O)c(C(=O)O)c2)CCCCC1,195 nM,
O=S(=O)(Nc1cc(C2CC2)ccc1O)c1cc(Br)ccc1O,818 nM,
COc1ccc(Br)cc1S(=O)(=O)Nc1cc(Cl)ccc1O,,inhibition (Homo sapiens): Active
O=S(=O)(Nc1cc(Cl)ccc1O)c1cccc(Br)c1,36100 nM,
COc1ccccc1S(=O)(=O)Nc1cc(Cl)ccc1O,> 40000 nM,
O=C(O)c1cc(OC(F)(F)F)cc(NS(=O)(=O)c2cc(Br)ccc2O)c1O,137 nM,
O=C(O)c1cc(NS(=O)(=O)c2cc(Br)ccc2O)cc(S(F)(F)(F)(F)F)c1,64 nM,
CS(=O)(=O)c1cc(Cl)cc(NS(=O)(=O)c2cc(Br)ccc2O)c1O,1070 nM,inhibition (Homo sapiens): Active
CS(=O)(=O)c1cc(C2(C#N)CCC2)cc(NS(=O)(=O)c2cc(Br)ccc2O)c1O,349 nM,
COc1ccc(Br)cc1S(=O)(=O)Nc1cc(C(C)(C)C)ccc1O,3780 nM,
